Source: ChEMBL document CHEMBL5705892, “MK-2206, an allosteric Akt inhibitor, enhances antitumor efficacy by standard chemotherapeutic agents or molecular targeted drugs in vitro and in vivo” (Mol Cancer Ther, 2010)
Calls of active or inactive are those of the source. The rule behind the calls is not given here.

Legend:
[1] = Toxicity in human NCI-H292 cells xenografted CD-1 mouse assessed as weight loss at 360 mg/kg, po administered once a week for 2 weeks starting 2 hrs post-erlotinib treatment and measured on day 16; assay type: organism-based; conditions: in vivo, 384 h, time 16 day
Method in brief: (§1)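 Female CD1-nude mice bearing s.c. NCI-H292 tumours (cells in 50% Matrigel/50% PBS, left flank), randomized at mean 0.2 cm³, n=5/group. Body weight monitored; treatment period ended day 16.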

NCI-H460 [2] = assay: Synergistic antiproliferative activity against human NCI-H460 cells assessed as combination index at ED75 measured after 72 hrs in presence of gemcitabine by celltiter-glo assay; assay type: functional
HCC70 [3] = assay: Antitumor activity against human HCC70 cells xenografted in CB17/icr SCID mouse assessed as tumor growth inhibition at 120 mg/kg, po administered 3 times per week for 3 weeks starting 2 hrs post-lapatinib treatment and measured twice a week during compound dosing by caliper method; assay type: functional, organism-based
Method in brief: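 Female C.B-17/ICR-scid mice were given s.c. HCC70 cells in 50% Matrigel/50% PBS in the left flank. They were randomized at a mean tumor size of 0.2 cm³, n = 5 per group. Lapatinib (distilled water) was given at 100 mg/kg po, 5 d/wk for 3 wk. MK-2206 (30% Captisol) was given at 120 mg/kg po, 3×/wk, 2 h after lapatinib. Calipers twice weekly; volume = […] × 0.5.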

[4] = biological target: RAC-alpha serine/threonine-protein kinase (Homo sapiens) (UniProt P31749); assay: Inhibition of AKT in human HCC827 cells assessed as reduction in PRAS40 phosphorylation at T246 residue at 5 umol/L measured after 5 hrs in presence of erlotinib by Western blot analysis; assay type: cell-based; conditions: dose 5.0 µmol/L
RAC-alpha serine/threonine-protein kinase (Homo sapiens), sequence (P31749 whole entry): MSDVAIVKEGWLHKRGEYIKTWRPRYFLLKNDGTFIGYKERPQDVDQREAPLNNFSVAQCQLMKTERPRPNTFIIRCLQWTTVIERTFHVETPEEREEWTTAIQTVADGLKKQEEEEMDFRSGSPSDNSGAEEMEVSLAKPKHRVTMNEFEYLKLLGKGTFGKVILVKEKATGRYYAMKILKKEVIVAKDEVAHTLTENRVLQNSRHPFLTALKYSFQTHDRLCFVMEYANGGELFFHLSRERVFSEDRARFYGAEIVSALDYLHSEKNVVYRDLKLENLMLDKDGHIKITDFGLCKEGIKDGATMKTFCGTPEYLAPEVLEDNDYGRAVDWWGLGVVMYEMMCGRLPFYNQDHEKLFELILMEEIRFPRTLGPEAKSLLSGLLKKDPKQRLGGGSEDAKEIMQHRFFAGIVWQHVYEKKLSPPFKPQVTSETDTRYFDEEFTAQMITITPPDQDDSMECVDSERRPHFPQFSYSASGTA

NCI-H441 = assay: Induction of apoptosis in human NCI-H441 cells assessed as fold induction of capsase-3/7 activity measured after 24 to 48 hrs in presence of gemcitabine by caspase-glo 3/7 assay; assay type: functional; conditions: time 24-48 hrs
[5] = Toxicity in human NCI-H292 cells xenografted CD-1 mouse assessed as weight loss at 120 mg/kg, po administered 3 times per week for 2 weeks starting 2 hrs post-erlotinib treatment and measured during compound dosing; assay type: organism-based; conditions: in vivo, 336 h
Method in brief: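 NCI-H292 cells in 50% Matrigel/PBS injected s.c. into flank of female CD1-nude mice; dosing began after 2 wk at mean tumour 0.2 cm³, n = 5/group. […] Body weight and signs monitored; treatment ended day 16.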

NCI-N87 = assay: Synergistic antiproliferative activity against human NCI-N87 cells assessed as combination index at ED50 measured after 72 hrs in presence of lapatinib by celltiter-glo assay; assay type: functional
MDA-MB-468 [6] = assay: Synergistic antiproliferative activity against human MDA-MB-468 cells assessed as combination index at ED50 measured after 72 hrs in presence of lapatinib by celltiter-glo assay; assay type: functional
Method in brief: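 Cells grown in RPMI 1640 with 10% heat-inactivated FBS at 37°C, 5% CO₂. Seeded at 2 to 3 × 10³ per well; drugs added 24 h later. […] Viability read as cellular ATP by CellTiter-Glo. CI calculated by Chou–Talalay from median-effect plots at ED50, ED75 and ED90.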

HCC70 [7] = assay: Synergistic antiproliferative activity against human HCC70 cells assessed as combination index at ED90 measured after 96 hrs in presence of lapatinib by celltiter-glo assay; assay type: functional
ZR-75-1 = assay: Synergistic antiproliferative activity against human ZR-75-1 cells assessed as combination index at ED90 measured after 72 hrs in presence of docetaxel by celltiter-glo assay; assay type: functional
[8] = Effect on total S6 protein expression in human HCC70 cells at 1 umol/L measured after 3 to 24 hrs in presence of lapatinib by Western blot analysis; assay type: toxicity, cell-based; conditions: hcc70, 1 µM, time 3-24 hrs, dose 1 µmol/L
Method in brief: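 HCC70 cells at ~70% confluence were exposed to 1 µmol/L MK-2206, 10 µmol/L lapatinib, or both for 0, 3, 6, 12 or 24 h. Cells were lysed in Tris-HCl pH 7.5/NaCl/1% Triton X-100 with protease and phosphatase inhibitors. Lysates were run on SDS-PAGE and immunoblotted.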

HCC827 = assay: Antiproliferative activity against human HCC827 cells assessed as reduction in cell proliferation measured after 72 hrs by celltiter-glo assay; assay type: functional, cell-based; conditions: HCC827, 72 h
Method in brief: (§2)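 Cells in RPMI 1640 with 10% heat-inactivated FBS at 37°C and 5% CO₂ were seeded at 2 to 3 × 10³ per well. […] Growth was read as cellular ATP by CellTiter-Glo.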

HCC1954 = assay: Antiproliferative activity against human HCC1954 cells assessed as reduction in cell proliferation measured after 72 hrs by celltiter-glo assay; assay type: functional, cell-based; conditions: HCC1954, 72 h; method in brief: as §2
NCI-H292 = assay: Synergistic antiproliferative activity against human NCI-H292 cells assessed as combination index at ED75 measured after 72 hrs in presence of erlotinib by celltiter-glo assay; assay type: functional
[9] = Toxicity in human NCI-H292 cells xenografted CD-1 mouse assessed as weight loss at 120 mg/kg, po administered 3 times per week for 2 weeks starting 2 hrs post-erlotinib treatment and measured on day 16; assay type: organism-based; conditions: in vivo, 384 h, time 16 day; method in brief: as §1
NCI-H23 = assay: Synergistic antiproliferative activity against human NCI-H23 cells assessed as fold change in erlotinib IC50 at 1 umol/L measured after 72 hrs in presence of erlotinib by celltiter-glo assay relative to erlotinib alone; assay type: functional; conditions: dose 1 µmol/L
A2780 [10] = assay: Synergistic antiproliferative activity against human A2780 cells assessed as combination index at ED50 measured after 72 hrs in presence of gemcitabine by celltiter-glo assay; assay type: functional
Method in brief: (§3)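 Cells were seeded at 2–3 × 10³ per well in RPMI 1640 with 10% FBS. At 24 h, MK-2206 and the partner drug were added simultaneously at constant concentration ratios spanning each agent's IC₅₀, for 72 h. Growth was read as cellular ATP by CellTiter-Glo. CI was taken from median-effect plots of each agent alone and in combination (Chou–Talalay), at ED₅₀, ED₇₅ and ED₉₀.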

A2780 [11] = assay: Synergistic antiproliferative activity against human A2780 cells assessed as combination index at ED90 measured after 72 hrs in presence of carboplatin by celltiter-glo assay; assay type: functional; method in brief: as §3
MDA-MB-468 [12] = assay: Antiproliferative activity against human MDA-MB-468 cells assessed as reduction in cell proliferation measured after 72 hrs by celltiter-glo assay; assay type: functional, cell-based; conditions: MDA-MB-468, 72 h; method in brief: as §2
[13] = biological target: RAC-alpha serine/threonine-protein kinase (Homo sapiens) (UniProt P31749); assay: Inhibition of AKT phosphorylation at S473 residue in human NCI-H1993 cells at 3 umol/L measured after 4 to 24 hrs in presence of carboplatin by MSD assay; conditions: time 4-24 hrs
NCI-H460 [14] = assay: Synergistic antiproliferative activity against human NCI-H460 cells assessed as combination index at ED90 measured after 72 hrs in presence of 5-FU by celltiter-glo assay; assay type: functional
A2780 [15] = assay: Synergistic antiproliferative activity against human A2780 cells assessed as combination index at ED90 measured after 72 hrs in presence of 5-FU by celltiter-glo assay; assay type: functional; method in brief: as §3
SK-BR-3 = assay: Synergistic antiproliferative activity against human SK-BR-3 cells assessed as combination index at ED75 treated 24 hrs prior to lapatinib and measured after 72 hrs by celltiter-glo assay; assay type: functional; conditions: time 96 hrs

For `Cl.NC1(c2ccc(-c3nc4ccn5c(=O)[nH]nc5c4cc3-c3ccccc3)cc2)CCC1`, the Activity [1] was “Non-Toxic”, the CI75 (NCI-H460 [2]) was 0.39 and the TGI (HCC70 [3]) was “Active”. For the same compound, the inhibition [4] was “Active”, the “fold change (FC)” value (NCI-H441) was 2.3 and the Activity [5] was “Toxic”. It also gave a CI50 (NCI-N87) of 0.45, a CI50 (MDA-MB-468 [6]) of 0.42 and a CI90 (HCC70 [7]) of 0.18. For the same compound, the CI90 (ZR-75-1) was 0.4, the Activity [8] was “Toxic” and the IC50 (HCC827) was 4.3 µM. The IC50 (HCC1954) was 2.9 µM, the CI75 (NCI-H292) was 0.31 and the Activity [9] was “Non-Toxic”. For the same compound, the “Ratio IC50” value (NCI-H23) was 2.4, the CI50 (A2780 [10]) was 0.57 and the CI90 (A2780 [11]) was 0.38. For the same compound, the IC50 (MDA-MB-468 [12]) was 2.6 µM, the inhibition [13] was “Active” and the CI90 (NCI-H460 [14]) was 0.54. For the same compound, the CI90 (A2780 [15]) was 0.53 and the CI75 (SK-BR-3) was 0.18.
